Laboratory results: ChEMBL document CHEMBL1944635, “Synthesis and evaluation of debromohymenialdisine-derived Chk2 inhibitors” (Bioorg Med Chem, 2012)

How the values were obtained:
[1] = target: T1, Serine/threonine-protein kinase Chk1 (Homo sapiens, UniProt O14757); assay: Inhibition of human CHK1 using STK1 as substrate after 10 mins by HTRF assay
T1 sequence (O14757 whole entry): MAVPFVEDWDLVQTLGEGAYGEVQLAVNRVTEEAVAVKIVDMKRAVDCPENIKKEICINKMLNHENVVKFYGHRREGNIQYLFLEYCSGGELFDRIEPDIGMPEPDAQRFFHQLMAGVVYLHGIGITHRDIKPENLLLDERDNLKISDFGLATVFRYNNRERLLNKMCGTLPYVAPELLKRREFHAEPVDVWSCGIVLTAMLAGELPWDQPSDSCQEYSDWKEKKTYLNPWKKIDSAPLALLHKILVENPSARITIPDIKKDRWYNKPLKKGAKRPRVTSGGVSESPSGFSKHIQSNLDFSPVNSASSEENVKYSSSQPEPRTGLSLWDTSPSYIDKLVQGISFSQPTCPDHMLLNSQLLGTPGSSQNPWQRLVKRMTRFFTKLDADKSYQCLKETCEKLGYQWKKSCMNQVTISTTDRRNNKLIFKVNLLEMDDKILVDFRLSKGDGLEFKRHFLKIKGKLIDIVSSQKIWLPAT
Outline: (§1)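 Human Chk1 or Chk2 was incubated with test agent over a concentration range (final DMSO 0.2%) and STK1 substrate (50 nM for Chk1, 1 µM for Chk2) in 50 mM HEPES pH 7.0 with 5 mM MgCl2 and 1 mM DTT. The reaction was started with 100 µM ATP and ran 10 min at 30 °C. It was stopped with EDTA containing Sa-XL665 and Eu(K) antibody, then held 1 h at room temperature. TR-FRET 665/620 ratio was read, minus the negative control. IC50s are means of at least three independent experiments, each in duplicate.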

[2] = target: Serine/threonine-protein kinase Chk2 (Homo sapiens, UniProt O96017); assay: Inhibition of human Chk2 using STK1 as substrate after 10 mins by HTRF assay; outline: as §1
Homo sapiens = species on record: Homo sapiens; assay: Selectivity ratio of IC50 for human CHK1 to IC50 for human CHK2

Sequence of Serine/threonine-protein kinase Chk2 (O96017 whole entry): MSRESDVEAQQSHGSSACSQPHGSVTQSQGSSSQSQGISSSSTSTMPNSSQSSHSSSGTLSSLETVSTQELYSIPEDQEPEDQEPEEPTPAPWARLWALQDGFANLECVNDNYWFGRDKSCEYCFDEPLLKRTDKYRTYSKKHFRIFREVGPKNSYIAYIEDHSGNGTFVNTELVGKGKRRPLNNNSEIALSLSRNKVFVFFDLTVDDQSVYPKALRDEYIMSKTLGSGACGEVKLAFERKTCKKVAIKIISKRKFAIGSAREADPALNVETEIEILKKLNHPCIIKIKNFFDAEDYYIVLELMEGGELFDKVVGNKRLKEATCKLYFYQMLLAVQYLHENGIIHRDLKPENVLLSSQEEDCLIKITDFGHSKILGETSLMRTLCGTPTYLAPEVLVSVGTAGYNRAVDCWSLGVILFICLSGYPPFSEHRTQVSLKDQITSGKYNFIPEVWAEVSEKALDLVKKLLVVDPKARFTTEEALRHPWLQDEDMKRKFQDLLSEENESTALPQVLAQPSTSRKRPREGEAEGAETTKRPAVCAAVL

| SMILES | IC50 [1] [nM] | IC50 [2] [nM] | Ratio IC50 (Homo sapiens) |
| --- | --- | --- | --- |
| O=C1N=C(NCc2ccccc2)N/C1=C1/CCNC(=O)c2[nH]c(-c3ccccc3)cc21 | 905 | 28 | 32 |
| CNC1=NC(=O)/C(=C2\CCNC(=O)c3[nH]c(-c4ccccc4)cc32)N1 | 6560 | 171 | 38 |
| O=C1N=C(NC2CCCCC2)N/C1=C1/CCNC(=O)c2[nH]c(-c3ccccc3)cc21 | > 10000 | 1530 | > 7 |
| COc1ccc(CNC2=NC(=O)/C(=C3\CCNC(=O)c4[nH]c(-c5ccccc5)cc43)N2)cc1 | > 10000 | 588 | > 17 |
| NC1=NC(=O)/C(=C2\CCNC(=O)c3[nH]c(-c4ccccc4)cc32)N1 | 1310 | 20 | 66 |

Other lines, results leading:

| IC50 [1] [nM] | IC50 [2] [nM] | Ratio IC50 (Homo sapiens) | SMILES |
| --- | --- | --- | --- |
| 867 | 14 | 62 | COc1ccc(-c2cc3c([nH]2)C(=O)NCC/C3=C2/NC(N)=NC2=O)cc1 |
| 234 |  | 29 | Nc1nc(C2=C3C(=Nc4ccccc43)C(=O)NCC2)c(O)[nH]1 |
|  |  | 4 | NC1=N/C(=C2/CCNC(=O)c3[nH]ccc32)C(=O)N1 |
| > 10000 | 277 | > 36 | CCOC(=O)CCNC1=NC(=O)/C(=C2\CCNC(=O)c3[nH]c(-c4ccccc4)cc32)N1 |
| 1550 | 14 | 111 | COc1ccc(-c2cc3c([nH]2)C(=O)NCC/C3=C2/NC(N)=NC2=O)cc1OC |
| > 10000 | 156 | > 64 | CCCNC1=NC(=O)/C(=C2\CCNC(=O)c3[nH]c(-c4ccccc4)cc32)N1 |
